Laboratory results reported in PMC9939367 (Acta Pharmaceutica Sinica. B, 2022).
Where “and” joins values, the source holds several entries; their conditions need not be identical. Equal entries are not always repeated.

Key:
human MOR [1] = target: T1, human MOR (Homo sapiens, UniProt P35372); format: cell-based
male Wistar rats [2] = assay: Whole body plethysmography; format: in vivo, rat
male Wistar rats [3] = assay: Carrageenan-induced acute inflammatory pain, mechanical allodynia; format: in vivo, rat; conditions: for maximal effect, carrageenan mechanical allodynia: single i.p., ipsilateral paw
male Wistar rats [4] = assay: Tail-flick test; format: in vivo, rat; conditions: for maximal effect, tail flick: single i.p.
male Wistar rats [5] = assay: Paw pressure test; format: in vivo, rat; conditions: for maximal efficacy, paw pressure: single i.p.
male Wistar rats [6] = assay: MIA-induced osteoarthritis pain, acute treatment, mechanical allodynia; format: in vivo, rat; conditions: for maximal effect, MIA mechanical allodynia: single i.p., ipsilateral paw
male Wistar rats [7] = assay: Spared nerve injury; format: in vivo, rat; conditions: for maximal effect, SNI mechanical allodynia: single i.p., ipsilateral paw
male Wistar rats [8] = assay: Intestinal transit inhibition; format: in vivo, rat
[9] = more than 180 targets; cited from earlier work
mice = conditions: repeated b.i.d. administration for 10 days in mice; cited from earlier work
male Wistar rats [10] = format: in vivo, rat; conditions: 3 mg/kg i.p.
In short: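 Male Wistar rats received i.p. vehicle (0.5% hydroxypropyl methylcellulose) or test compound, dose groups n = 7–10. The read-out 20 min after dosing was paw-pressure PPT, tail-flick TFL, or von Frey PWT in carrageenan-, MIA- and SNI-induced pain models. Dose–response curves were fitted to a four-parameter logistic (variable slope) by least-squares non-linear fitting. Efficacy at 3 mg/kg i.p. was calculated from each model's curve.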

MOR = MOR (Rattus norvegicus, UniProt P33535); assay: Brain MOR occupancy, ex vivo autoradiography with [3H]-DAMGO; format: in vivo; conditions: ip, read-out: MOR occupancy, average, 3 mg/kg i.p.
S1R (σ1R) = S1R (σ1R) (Cavia porcellus, UniProt Q60492); assay: [3H]; format: binding; conditions: guinea pig brain membranes, 1 mmol/L DPH
[11] = Plasma levels in the MIA study, repeated b.i.d. s.c. dosing; format: in vivo, rat
In short: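 MIA-injected male Wistar rats (n = 5/group) received 0.5, 1.5 or 3 mg/kg s.c. b.i.d. for 28 days, starting 14 days post-MIA. Caudal-vein blood was drawn on Day 1 (first dose) and Day 28 (last dose), 35–40 min post-dose, right after von Frey testing. Samples went into K2-EDTA tubes and were spun 4 °C, 3700 × g, 10 min. Acetonitrile precipitation preceded LC–MS/MS (LOQ 1 ng/mL). Values are mean ± SEM.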

human S1R = conditions: read-out: In vitro binding affinity (Ki), S1R; cited from earlier work
[12] = Plasma pharmacokinetics in ferrets, single i.p. dose; format: in vivo, ferret
In short: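 Male ferrets received a single i.p. dose of 0.5 or 1 mg/kg. Serial blood was drawn via carotid catheter at predose, 5, 15, 30 min and 1, 2, 4, 7, 24 h. Samples went into heparinized tubes and were spun 4 °C, 3700 × g, 10 min. Plasma was acetonitrile-precipitated and measured by LC–MS/MS (LOQ 1 ng/mL). AUC and Cmax came from non-compartmental analysis.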

[13] = Plasma and brain pharmacokinetics, 3 mg/kg i.p. single dose; format: in vivo; conditions: rat
In short: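 Male Wistar rats got a single 3 mg/kg i.p. dose: 48 rats, 8 sampling points, 6 per point. Blood went into heparinized tubes and was centrifuged 4 °C, 3700 × g, 10 min. Brains were homogenized in DPBS (1:5 w/w). After acetonitrile protein precipitation, LC–MS/MS quantified drug (LOQ 1 ng/mL plasma, 2 ng/g brain). AUC, Cmax, Tmax and t1/2 came from non-compartmental analysis. Brain-to-plasma ratio = AUC brain/AUC plasma.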

human MOR [14] = conditions: read-out: In vitro binding affinity (Ki), MOR; cited from earlier work
human MOR [15] = target: T1, human MOR; format: cell-based; remark: listed apart in the source
[16] = test system: male ferrets (Mustela putorius furo); assay: Proemetic response in ferrets; conditions: for emetic response (retching and vomiting, words) / nausea-like global score: 4 h observation
S1R = S1R (Rattus norvegicus, UniProt Q9R0C9); assay: Brain S1R occupancy, ex vivo autoradiography with [3H]-; format: in vivo; conditions: morphine 10 mg/kg, oxycodone 3 mg/kg i.p., 30 min
S1R, sequence (Q9R0C9 whole entry): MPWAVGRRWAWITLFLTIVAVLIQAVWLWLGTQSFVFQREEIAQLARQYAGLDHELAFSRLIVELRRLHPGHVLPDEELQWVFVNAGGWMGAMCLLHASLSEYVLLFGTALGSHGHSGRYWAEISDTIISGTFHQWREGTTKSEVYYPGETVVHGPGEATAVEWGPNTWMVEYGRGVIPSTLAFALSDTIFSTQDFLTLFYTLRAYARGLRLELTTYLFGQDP

T1 sequence (P35372 whole entry): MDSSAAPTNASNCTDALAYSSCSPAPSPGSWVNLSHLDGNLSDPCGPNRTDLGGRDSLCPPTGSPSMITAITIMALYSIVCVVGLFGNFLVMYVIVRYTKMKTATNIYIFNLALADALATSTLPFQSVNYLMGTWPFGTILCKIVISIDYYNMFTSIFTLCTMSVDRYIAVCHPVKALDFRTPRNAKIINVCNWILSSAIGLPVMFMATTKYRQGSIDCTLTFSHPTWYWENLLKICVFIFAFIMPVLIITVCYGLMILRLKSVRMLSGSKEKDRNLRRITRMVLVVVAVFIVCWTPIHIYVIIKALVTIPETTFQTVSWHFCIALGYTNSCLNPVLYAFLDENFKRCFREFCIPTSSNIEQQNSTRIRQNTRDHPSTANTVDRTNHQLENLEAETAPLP
S1R (σ1R), sequence (Q60492 whole entry): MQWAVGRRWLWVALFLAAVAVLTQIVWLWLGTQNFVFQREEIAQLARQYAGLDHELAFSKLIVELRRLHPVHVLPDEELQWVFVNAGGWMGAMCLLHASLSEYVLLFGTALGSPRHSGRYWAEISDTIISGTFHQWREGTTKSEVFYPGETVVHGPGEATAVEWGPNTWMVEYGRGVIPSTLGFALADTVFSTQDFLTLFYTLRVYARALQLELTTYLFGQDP
MOR, sequence (P33535 whole entry): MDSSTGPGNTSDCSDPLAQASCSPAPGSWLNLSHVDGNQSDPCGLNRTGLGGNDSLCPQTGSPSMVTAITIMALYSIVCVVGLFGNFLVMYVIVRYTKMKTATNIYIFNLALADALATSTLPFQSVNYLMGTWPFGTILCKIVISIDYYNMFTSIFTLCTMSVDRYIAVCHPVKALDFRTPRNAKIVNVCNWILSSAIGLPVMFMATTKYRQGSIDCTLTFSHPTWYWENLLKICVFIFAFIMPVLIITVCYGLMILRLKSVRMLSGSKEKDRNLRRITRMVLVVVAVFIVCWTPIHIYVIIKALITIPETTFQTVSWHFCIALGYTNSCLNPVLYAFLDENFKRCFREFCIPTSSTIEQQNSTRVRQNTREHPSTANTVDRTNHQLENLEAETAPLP

With `COc1ccc2c3c1O[C@H]1C(=O)CC[C@@]4(O)[C@@H](C2)N(C)CC[C@]314` [oxycodone, reference compound] the “β-Arrestin lgτ” value (human MOR [1]) was −0.28, the “minute volume (MV) inhibition” value (male Wistar rats [2]; 1.25 mg/kg i.p.) was “did not significantly modify MV” and the “minute volume (MV) inhibition” value (male Wistar rats [2]; 5 mg/kg i.p.) was 30%. The “minute volume (MV) inhibition” value (male Wistar rats [2]; 10 mg/kg i.p.) was 50%, the “maximal effect, carrageenan mechanical allodynia” value (male Wistar rats [3]) was no less than 80% and the “maximal effect, tail flick” value (male Wistar rats [4]) was no less than 95%. For the same molecule, the “maximal efficacy, paw pressure” value (male Wistar rats [5]) was no less than 80%, the “maximal effect, MIA mechanical allodynia” value (male Wistar rats [6]) was no less than 95% and the “maximal effect, SNI mechanical allodynia” value (male Wistar rats [7]) was 74.9 ± 7.5%. For the same molecule, the intestinal transit inhibition (male Wistar rats [8]; 2.5 mg/kg i.p.) was “no effect”, the intestinal transit inhibition (male Wistar rats [8]; 5 mg/kg i.p.) was 72% and the intestinal transit inhibition (male Wistar rats [8]; 10 mg/kg i.p.) was 93%.

For `CCN1CC2(CCN(CCc3cc(F)ccc3F)CC2)O[C@H](C)C1=O` [WLB-73502, (R)-9-(2,5-difluorophenethyl)-4-ethyl-2-methyl-1-oxa-4,9-diazaspiro[5.5]undecan-3-one], the “effect on β-arrestin-2 recruitment” value (human MOR [1]) is listed as “no effect”, the “selectivity against target panel” value [9] is listed as “selective” and the “naloxone-precipitated withdrawal signs” value (mice) is listed as “not detected”. For the same molecule, the “Antinociceptive efficacy, average of the pain models” value (male Wistar rats [10]) was 75%, the receptor occupancy at 3 mg/kg (MOR) was 50% and the “Ki without DPH/Ki with DPH” value (S1R (σ1R)) was 0.9. For the same molecule, the “minute volume (MV) inhibition” value (male Wistar rats [2]; 1.25 mg/kg i.p.) was “did not significantly change MV”, the “minute volume (MV) inhibition” value (male Wistar rats [2]; 5 mg/kg i.p.) was “did not significantly change MV” and the “minute volume (MV) inhibition” value (male Wistar rats [2]; 10 mg/kg i.p.) was roughly 30%. For the same molecule, the “minute volume (MV) inhibition” value (male Wistar rats [2]; 20 mg/kg i.p.) was roughly 30%, the “potency relative to morphine, carrageenan” value (male Wistar rats [3]; more potent than morphine) was 2 fold and the “maximal effect, carrageenan mechanical allodynia” value (male Wistar rats [3]) was no less than 80%. For the same molecule, the Plasma concentration ([11]; 0.5 mg/kg s.c. b.i.d., Day 28, 35–40 min after administration) was 82 ± 3.2 ng/mL, the Plasma concentration ([11]; 0.5 mg/kg s.c., Day 1, 35–40 min after administration) was 47.3 ± 3.8 ng/mL and the Plasma concentration ([11]; 1.5 mg/kg s.c. b.i.d., Day 28, 35–40 min after administration) was 283.7 ± 10.4 ng/mL. It also gave a Plasma concentration ([11]; 1.5 mg/kg s.c., Day 1, 35–40 min after administration) of 174.9 ± 7.4 ng/mL, a Plasma concentration ([11]; 3 mg/kg s.c. b.i.d., Day 28, 35–40 min after administration) of 550.6 ± 33.8 ng/mL and a Plasma concentration ([11]; 3 mg/kg s.c., Day 1, 35–40 min after administration) of 361 ± 24.7 ng/mL. The “potency relative to morphine, tail flick” value (male Wistar rats [4]; more potent than morphine) was roughly 4 fold, the “maximal effect, tail flick” value (male Wistar rats [4]) was no less than 95% and the Ki (human S1R) was 118 nM. For the same molecule, the AUC(0-inf) ([12]; ferret, plasma, ip, 1 mg/kg) was 2460 ± 625 ng·h/mL, the Cmax ([12]; ferret, plasma, ip, 1 mg/kg) was 620 ± 98 ng/mL and the “AUC in ferrets at 1 mg/kg relative to rats at 3 mg/kg” value ([12]; higher in ferrets) was 18 fold. The “potency relative to morphine, paw pressure” value (male Wistar rats [5]; more potent than morphine) was ~4 fold and 3 fold, the “maximal efficacy, paw pressure” value (male Wistar rats [5]) was no less than 80% and the “potency relative to morphine, MIA” value (male Wistar rats [6]; more potent than morphine) was 2 fold. For the same molecule, the “maximal effect, MIA mechanical allodynia” value (male Wistar rats [6]) was no less than 95%, the “Brain-to-plasma ratio (AUC brain/AUC plasma)” value ([13]; 3 mg/kg i.p.) was 2.57 and the Cmax ([13]; Wistar, brain, ip, 3 mg/kg) was 982 ± 191 ng/g. The Tmax ([13]; Wistar, brain, ip, 3 mg/kg, 3 mg/kg i.p.) was 4.8 min, the half-life ([13]; Wistar, brain, ip, 3 mg/kg, t1/2, brain, 3 mg/kg i.p.) was 20.4 min and the AUC(0-inf) ([13]; Wistar, plasma, ip, 3 mg/kg) was 136 ± 15 ng·h/mL. For the same molecule, the Cmax ([13]; Wistar, plasma, ip, 3 mg/kg) was 441 ± 73 ng/mL, the Tmax ([13]; Wistar, plasma, ip, 3 mg/kg, 3 mg/kg i.p.) was 4.8 min and the Tmax ([13]; Wistar, plasma, ip, 3 mg/kg, 3 mg/kg i.p., first sampling time) was 5 min. The “AUC0–∞” value ([13]; brain, 3 mg/kg i.p.) was 350 ± 40 (ng·h/g), the Ki (human MOR [14]) was 64 nM and the “cAMP lgτ (operational efficacy, G-protein pathway)” value (human MOR [15]) was 1.58. The “potency relative to morphine, SNI” value (male Wistar rats [7]; more potent than morphine) was 8 fold, the “potency relative to oxycodone, SNI” value (male Wistar rats [7]; more potent than oxycodone) was 3 fold and the “maximal effect, SNI mechanical allodynia” value (male Wistar rats [7]) was 91.2 ± 5.9%. For the same molecule, the “emetic response (retching and vomiting, words)” value ([16]; 0.5 mg/kg i.p.) was “did not induce any emetic response”, the nausea-like global score ([16]; 0.5 mg/kg i.p.) was roughly 2 and the “emetic response (retching and vomiting, words)” value ([16]; 1 mg/kg i.p.) was “did not induce any emetic response”. The nausea-like global score ([16]; 1 mg/kg i.p.) was roughly 4, the intestinal transit inhibition (male Wistar rats [8]; 2.5 mg/kg i.p.) was “did not significantly inhibit” and the intestinal transit inhibition (male Wistar rats [8]; 5 mg/kg i.p.) was “did not significantly inhibit”. It also gave an intestinal transit inhibition (male Wistar rats [8]; 10 mg/kg i.p.) of 19% and an intestinal transit inhibition (male Wistar rats [8]; 20 mg/kg i.p.) of 59%.

In the case of `CN1CC[C@]23c4c5ccc(O)c4O[C@H]2[C@@H](O)C=C[C@H]3[C@H]1C5` [morphine, Morphine, reference compound], the “maximal effect, carrageenan mechanical allodynia” value (male Wistar rats [3]) is reported as no less than 80%, the “maximal effect, tail flick” value (male Wistar rats [4]) is reported as no less than 95% and the “maximal efficacy, paw pressure” value (male Wistar rats [5]) is reported as no less than 80%. For the same molecule, the “maximal effect, MIA mechanical allodynia” value (male Wistar rats [6]) was no less than 95%, the “effect on [3H]-(+)-pentazocine specific binding in rat cortex and striatum” value (S1R) was “neither morphine nor oxycodone had a significant effect” and the “maximal effect, SNI mechanical allodynia” value (male Wistar rats [7]) was 82.2 ± 11.1%. It also gave a nausea-like global score ([16]; 0.5 mg/kg s.c.) of roughly 12, a retches ([16]; 0.5 mg/kg s.c., 4 h period) of 2.17 ± 0.60 and a vomits ([16]; 0.5 mg/kg s.c., 4 h period) of 1.17 ± 0.65.

In the case of `COc1ccc2c(c1)[C@]13CCCC[C@@H]1[C@H](C2)N(C)CC3` [dextromethorphan, Dextromethorphan, reference compound], the “Ki without DPH/Ki with DPH” value (S1R (σ1R)) is reported as 9.0.
